Values after ≈ are worked out from the molar mass of the structure shown. Active and inactive are the calls of the source. The rule behind the calls is not given here.
The compounds below were run on Candida albicans (assay: Antifungal activity against Candida albicans assessed as growth inhibition at 50 ug/ml in liquid medium by liquid MIC assay). Conditions: dose 50.0 µg/ml.
Format: functional, organism-based
Method in brief: (§1)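 Single-concentration liquid-medium growth screen of non-spore-forming microbes, run at 50 and 12.5 μg/mL. Growth is read by absorbance.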
In the case of OB1OCC=C1c1cccc(I)c1, the Activity is reported as “Active”.
In the case of OB1OCC=C1c1cccc(Br)c1, the Activity is reported as “Active”.
With OB1OCC=C1c1ccc(Cl)cc1 the Activity was “Active”.
In the case of OB1OCC=C1c1ccc(Br)cc1, the Activity is reported as “Active”.
With OB1OCC=C1c1ccc(OC(F)(F)F)cc1 the Activity was “Active”.
In the case of OB1OCC=C1c1ccc2occc2c1, the Activity is reported as “Active”.
With OB1OCC=C1c1ccc(F)cc1 the Activity was “Active”.

The compounds below were run on Saccharomyces cerevisiae (assay: Antimicrobial activity against Saccharomyces cerevisiae assessed as growth inhibition at 50 ug/ml in liquid medium by liquid MIC assay). Conditions: dose 50.0 µg/ml.
Format: functional, organism-based
Method in brief: as §1
With OB1OCC=C1c1cccc(Cl)c1 the Activity was “Active”.
OB1OCC=C1c1ccccc1 was tested, and the Activity was “Active”.
OB1OCC=C1c1cccc(I)c1 was tested, and the Activity was “Active”.
OB1OCC=C1C1=CCCCC1 was tested, and the Activity was “Active”.
For Cc1cc(F)cc(C2=CCOB2O)c1, the Activity was “Active”.
For OB1OCC=C1c1cccc(Br)c1, the Activity was “Active”.
OB1OCC=C1c1ccccc1Cl was tested, and the Activity was “Active”.
For OB1OCC=C1c1cccs1, the Activity was “Active”.
CCCc1ccc(C2=CCOB2O)cc1 was tested, and the Activity was “Active”.
In the case of COc1cccc(C2=CCOB2O)c1, the Activity is reported as “Active”.
For OB1OCC=C1c1cccc(F)c1, the Activity was “Active”.
For OB1OCC=C1c1ccc(Cl)cc1, the Activity was “Active”.
In the case of OB1OCC=C1c1ccccc1F, the Activity is reported as “Active”.
For OB1OCC=C1c1ccc(Br)cc1, the Activity was “Active”.
For OB1OCC=C1c1ccc(OC(F)(F)F)cc1, the Activity was “Active”.
For Cc1cccc(C2=CCOB2O)c1, the Activity was “Active”.
In the case of OB1OCC=C1c1ccc2occc2c1, the Activity is reported as “Active”.
With Cc1ccc(C2=CCOB2O)cc1 the Activity was “Active”.

What follows are compounds tested on Staphylococcus aureus (assay: Antibacterial activity against methicillin-resistant Staphylococcus aureus assessed as growth inhibition at 50 ug/ml in liquid medium by liquid MIC assay). Conditions: dose 50.0 µg/ml.
Format: functional, organism-based
Method in brief: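 Single-point growth-inhibition screen in liquid medium against nonspore-forming organisms. Compound tested at 50 and 12.5 μg/mL, growth read by absorbance, and reported at the 50 μg/mL level.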
For OB1OCC=C1c1cccc(I)c1, the Activity was “inactive”.

The compounds below were run on Trichophyton mentagrophytes (assay: Antifungal activity against Trichophyton mentagrophytes assessed as growth inhibition incubated for 48 hrs in solid agar medium by solid MIC assay). Conditions: not given.
Format: functional
Method in brief: (§2)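 Dose-dependent solid-agar MIC assay for spore-forming fungi (liquid media unusable because mycelia clump and block absorbance). Compound tested at […] in agar. Fungal growth scored visually as white mycelia on the plates. MIC is taken from biological replicates.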
For NYSTATIN, the MIC was 3.13 µg/mL.

The compounds below were run on Penicillium chrysogenum (assay: Antifungal activity against Penicillium chrysogenum assessed as growth inhibition incubated for 48 hrs in solid agar medium by solid MIC assay). Conditions: not given.
Format: functional
Method in brief: as §2
Compound NYSTATIN has an MIC of 1.56 µg/mL.

These compounds were tested on Aspergillus flavus (assay: Antifungal activity against Aspergillus flavus assessed as growth inhibition incubated for 48 hrs in solid agar medium by solid MIC assay). Conditions: not given.
Format: functional
Method in brief: as §2
NYSTATIN was tested, and the MIC was 2.6 µg/mL.

These compounds were tested on Candida albicans (assay: Antifungal activity against Candida albicans assessed as growth inhibition incubated for 48 hrs in solid agar medium by solid MIC assay). Conditions: not given.
Format: functional
In the case of NYSTATIN, the MIC is reported as 0.78 µg/mL.

The compounds below were run on Saccharomyces cerevisiae (assay: Antimicrobial activity against Saccharomyces cerevisiae assessed as growth inhibition incubated for 48 hrs in solid agar medium by solid MIC assay). Conditions: not given.
Format: functional
Compound NYSTATIN has an MIC of 1.56 µg/mL.

What follows are compounds tested on Bacillus cereus (assay: Antibacterial activity against Bacillus cereus assessed as growth inhibition incubated for 48 hrs in solid agar medium by solid MIC assay). Conditions: not given.
Format: functional
Work on NYSTATIN yielded an MIC greater than 50 µg/mL.

These compounds were tested on Staphylococcus aureus (assay: Antibacterial activity against methicillin-resistant Staphylococcus aureus assessed as growth inhibition incubated for 48 hrs in solid agar medium by solid MIC assay). Conditions: not given.
Format: functional
OB1OCc2cc(F)ccc21 [TAVABOROLE] showed an MIC greater than 50 µg/mL.
Compound NYSTATIN has an MIC greater than 50 µg/mL.

Each compound was assayed on Pseudomonas aeruginosa (assay: Antibacterial activity against Pseudomonas aeruginosa deltaMexAB-OprM assessed as growth inhibition incubated for 48 hrs in solid agar medium by solid MIC assay). Conditions: not given.
Format: functional
NYSTATIN gave an MIC greater than 50 µg/mL.

These compounds were tested on H9c2 (assay: Cytotoxicity against rat H9c2 cells assessed as cell viability at 100 uM incubated for 24 hrs by CCk8 dye assay). Conditions: h9c2, 24 h.
Format: toxicity, cell-based
Method in brief: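 Rat myoblast H9c2 cells are exposed to 100 μM compound for 24 h. Viability is normalized to PBS no-treatment control. Values are mean ± SEM, n = 3.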
In the case of OB1OCC=C1c1cccc(Cl)c1, the Activity is reported as “Non-Toxic”.
OB1OCC=C1c1cccc(I)c1 was tested, and the Activity was “Non-Toxic”.
In the case of Cc1cc(F)cc(C2=CCOB2O)c1, the Activity is reported as “Non-Toxic”.
With OB1OCC=C1c1cccc(Br)c1 the Activity was “Non-Toxic”.
With OB1OCc2cc(F)ccc21 [TAVABOROLE] the Activity was “Non-Toxic”.
For CCCc1ccc(C2=CCOB2O)cc1, the Activity was “Non-Toxic”.
For OB1OCC=C1c1ccc2ccccc2c1, the Activity was “Non-Toxic”.
For OB1OCC=C1c1cccc(F)c1, the Activity was “Non-Toxic”.
OB1OCC=C1c1ccc(Cl)cc1 was tested, and the Activity was “Non-Toxic”.
For OB1OCC=C1c1ccccc1F, the Activity was “Non-Toxic”.
In the case of OB1OCC=C1c1ccc(Br)cc1, the Activity is reported as “Non-Toxic”.
With CC(C)(C)c1ccc(C2=CCOB2O)cc1 the Activity was “Non-Toxic”.
OB1OCC=C1c1ccc(OC(F)(F)F)cc1 was tested, and the Activity was “Non-Toxic”.
For Cc1cccc(C2=CCOB2O)c1, the Activity was “Non-Toxic”.
With OB1OCC=C1c1ccc2occc2c1 the Activity was “Non-Toxic”.
In the case of Cc1ccc(C2=CCOB2O)cc1, the Activity is reported as “Non-Toxic”.
OB1OCC=C1c1ccc(F)cc1 was tested, and the Activity was “Non-Toxic”.

What follows are compounds tested on Erythrocyte (assay: Hemolytic activity in sheep erythrocytes assessed as cell lysis at 50 to 100 uM measured after 1 hr). Conditions: dose 50-100 µM.
Format: toxicity, cell-based, Ovis aries
Method in brief: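 Erythrocytes are exposed to compound at 50 and 100 μM for 1 h. Lysis is normalized to a Triton X-100 positive control. Values are mean ± SEM, n = 3.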
In the case of OB1OCC=C1c1cccc(Cl)c1, the Activity is reported as “Non-Toxic”.
For OB1OCC=C1c1cccc(I)c1, the Activity was “Non-Toxic”.
With Cc1cc(F)cc(C2=CCOB2O)c1 the Activity was “Non-Toxic”.
OB1OCC=C1c1cccc(Br)c1 was tested, and the Activity was “Non-Toxic”.
With OB1OCc2cc(F)ccc21 [TAVABOROLE] the Activity was “Non-Toxic”.
CCCc1ccc(C2=CCOB2O)cc1 was tested, and the Activity was “Non-Toxic”.
OB1OCC=C1c1ccc2ccccc2c1 was tested, and the Activity was “Non-Toxic”.
With OB1OCC=C1c1cccc(F)c1 the Activity was “Non-Toxic”.
With OB1OCC=C1c1ccc(Cl)cc1 the Activity was “Non-Toxic”.
With OB1OCC=C1c1ccccc1F the Activity was “Non-Toxic”.
OB1OCC=C1c1ccc(Br)cc1 was tested, and the Activity was “Non-Toxic”.
CC(C)(C)c1ccc(C2=CCOB2O)cc1 was tested, and the Activity was “Non-Toxic”.
For OB1OCC=C1c1ccc(OC(F)(F)F)cc1, the Activity was “Non-Toxic”.
For Cc1cccc(C2=CCOB2O)c1, the Activity was “Non-Toxic”.
With OB1OCC=C1c1ccc2occc2c1 the Activity was “Non-Toxic”.
Cc1ccc(C2=CCOB2O)cc1 was tested, and the Activity was “Non-Toxic”.
For OB1OCC=C1c1ccc(F)cc1, the Activity was “Non-Toxic”.

These compounds were tested on Escherichia coli (assay: Antibacterial activity against Escherichia coli ATCC 25922 assessed as growth inhibition incubated for 48 hrs in liquid medium by microbroth dilution assay). Conditions: ATCC 25922, 48 h.
Cc1cc(F)cc(C2=CCOB2O)c1 showed an MIC greater than 50 µg/mL.
For OB1OCC=C1c1cccs1, the MIC was 42 µg/mL (≈ 253 µM).
Cc1ccc(C2=CCOB2O)cc1 gave an MIC of 42 µg/mL (≈ 241 µM).
OB1OCC=C1c1ccc(F)cc1 showed an MIC of 42 µg/mL (≈ 236 µM).
